Experimental data collected from several papers.
Lines come from different studies, so protocols differ.
Target: RAC-alpha serine/threonine-protein kinase (AKT1, Homo sapiens, UniProt P31749)

Compound	read-out	action	technique	concentration	endpoint	value
CO[C@@H]1[C@H](N(C)C(=O)c2ccccc2)C[C@H]2O[C@]1(C)n1c3ccccc3c3c4c(c5c6ccccc6n2c5c31)C(=O)NC4	enzyme activity	inhibitor		1 µM	inhibition	7%
COc1ccc2oc(-c3ccc4nc(N)oc4c3)c/c(=N\c3ccccc3NC(=O)CCN)c2c1	binding			1 µM	remaining binding	91%
C#Cc1cnc(Nc2ccnc(CO)c2)nc1Nc1ccccc1S(C)(=O)=NC#N (stereo not shown)	cell-free assay			1 µM	remaining signal	100%
Cc1cc(O)c(-c2ccc([C@@H](C)CN(C)C)cc2)c2c1[nH]c(=O)c1sccc12	enzyme activity	inhibitor		0.1 µM	inhibition	-0.622%
COc1ccc2[nH]c3c4[nH]c5ccc(OC)cc5c4c4c(c3c2c1)C(=O)NC4=O	binding			1 µM	remaining binding	72%
C=CC(=O)N1CCC([C@@H]2CCNc3c(C(N)=O)c(-c4ccc(Oc5ccccc5)cc4)nn32)CC1	enzyme activity	inhibitor		1 µM	inhibition	7%
C1=C/COCc2cc(ccc2OCCN2CCCC2)Nc2nccc(n2)-c2cccc(c2)COC/1	binding			0.1 µM	remaining binding	100%
Cc1ccc(NC(=O)c2ccnc(C(F)(F)F)c2)cc1-c1cc(OCCO)nc(N2CCOCC2)c1	binding			1 µM	remaining binding	99%
N#Cc1ccc(NC(=O)Nc2ccccc2)cc1	cell-free assay		competition with immobilised ligand	25 µM	remaining binding	100%
CCCCC(=O)Nc1ccc(-c2ccc3ncn(CCC)c(=O)c3c2)cn1	binding		competition with immobilised ligand	0.5 µM	remaining binding	100%
